Source: ChEMBL document CHEMBL4229395, “Photoactivated 2,3-distyrylindoles kill multi-drug resistant bacteria” (Bioorg Med Chem Lett, 2018)
Calls of active or inactive are those of the source. The calls are words filed in the database; no cut-off is given here.

Key:
Pseudomonas aeruginosa [1] = assay: Bactericidal activity against Pseudomonas aeruginosa ATCC BAA-2114 at 2 ug/ml in presence of light; assay type: functional, organism-based
Acinetobacter baumannii [2] = assay: Bactericidal activity against Acinetobacter baumannii ATCC BAA1797 at 5 uM in presence of light; assay type: functional, organism-based
Pseudomonas aeruginosa [3] = assay: Bactericidal activity against Pseudomonas aeruginosa ATCC BAA-2114 at 5 uM in presence of light and polymyxin E; assay type: functional, organism-based
Klebsiella pneumoniae [4] = assay: Bactericidal activity against carbapenem-resistant Klebsiella pneumoniae ATCC BAA-2146 at 5 uM in presence of light; assay type: functional, organism-based
Staphylococcus aureus [5] = assay: Bactericidal activity against methicillin-resistant Staphylococcus aureus ATCC BAA-44 incubated under dark condition and measured after overnight incubation by drip-streak plate method; assay type: ADME, organism-based; conditions: in vitro
Procedure, shortened: (§1)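 MRSA ATCC BAA-44 cells incubated with a range of compound concentrations, then irradiated for 2 min with a white-light lamp or kept in the dark. Colonies were counted at the dilution giving 30–300 colonies. Each experiment had 3 replicates and was repeated in 3 independent experiments.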

[6] = Dark toxicity against human MCF7 cells assessed as decrease in cell viability by MTT assay; assay type: cell-based
Procedure, shortened: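 MCF-7 breast adenocarcinoma cells were incubated with compound without light. Viability was read by MTT colorimetric assay, and IC50 was derived from the concentration–response.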

Acinetobacter baumannii [7] = assay: Bactericidal activity against Acinetobacter baumannii ATCC BAA1797 at 5 uM in presence of light and polymyxin E relative to control; assay type: functional
Staphylococcus aureus [8] = assay: Bactericidal activity against methicillin-resistant Staphylococcus aureus ATCC BAA-44 at 0.1 uM irradiated with white light for 2 mins and measured after overnight incubation by drip-streak plate method relative to control; assay type: functional; procedure, shortened: as §1
Pseudomonas aeruginosa [9] = assay: Bactericidal activity against Pseudomonas aeruginosa ATCC BAA-2114 at 5 uM in presence of light; assay type: functional, organism-based
Streptococcus pyogenes [10] = assay: Bactericidal activity against Streptococcus pyogenes ATCC 8133 at 1 uM incubated under dark condition; assay type: ADME, organism-based
Procedure, shortened: (§2)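 Bacterial suspensions (about 10^8 CFU/mL) were incubated with the compound at a range of concentrations and kept in the dark, the unirradiated control for a 2 min white-light exposure. Samples were diluted 10-fold, drip-streaked on TSA and incubated overnight at 37 °C. Colonies were counted at the dilution giving 30–300 colonies.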

Streptococcus mutans [11] = assay: Bactericidal activity against Streptococcus mutans Ward's 85W 2357 at 1 uM in presence of light; assay type: functional, organism-based
Escherichia coli [12] = assay: Bactericidal activity against Escherichia coli ATCC 25922 at 5 uM incubated under dark condition; assay type: ADME, organism-based
Acinetobacter baumannii [13] = assay: Bactericidal activity against Acinetobacter baumannii ATCC BAA1797 at 5 uM incubated under dark condition; assay type: ADME, organism-based
Klebsiella pneumoniae [14] = assay: Bactericidal activity against carbapenem-resistant Klebsiella pneumoniae ATCC BAA-2146 at 5 uM incubated under dark condition in presence of polymyxin E; assay type: ADME, organism-based
Staphylococcus aureus [15] = assay: Bactericidal activity against Staphylococcus aureus ATCC 29213 at 1 uM incubated under dark condition; assay type: ADME, organism-based
Klebsiella pneumoniae [16] = assay: Bactericidal activity against carbapenem-resistant Klebsiella pneumoniae ATCC BAA-2146 at 5 uM in presence of light and polymyxin E; assay type: functional, organism-based
Escherichia coli [17] = assay: Bactericidal activity against Escherichia coli ATCC 25922 at 5 uM in presence of light; assay type: functional, organism-based
Klebsiella pneumoniae [18] = assay: Bactericidal activity against carbapenem-resistant Klebsiella pneumoniae ATCC BAA-2146 at 2 ug/ml in presence of light; assay type: functional, organism-based
Klebsiella pneumoniae [19] = assay: Bactericidal activity against carbapenem-resistant Klebsiella pneumoniae ATCC BAA-2146 at 5 uM incubated under dark condition; assay type: ADME, organism-based
Staphylococcus aureus [20] = assay: Bactericidal activity against methicillin-resistant Staphylococcus aureus ATCC BAA1717 at 1 uM in presence of light; assay type: functional, organism-based
Staphylococcus aureus [21] = assay: Disruption of cell membrane in methicillin-resistant Staphylococcus aureus ATCC BAA-44 at 10 uM in presence of light by propidium iodide staining-based assay; assay type: functional, organism-based
Procedure, shortened: (§3)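 MRSA ATCC BAA-44 cells were treated with compound with or without light, then stained with propidium iodide. Red PI fluorescence marks membrane disruption; green fluorescence comes from the compound. Phenylarsine oxide was the positive control.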

Enterococcus faecalis [22] = assay: Bactericidal activity against Enterococcus faecalis ATCC 51299 at 1 uM in presence of light; assay type: functional, organism-based
Staphylococcus aureus [23] = assay: Bactericidal activity against methicillin-resistant Staphylococcus aureus ATCC BAA-44 at 1 uM irradiated with white light through mask for 2 mins and measured after overnight incubation; assay type: functional, organism-based
Procedure, shortened: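 MRSA ATCC BAA-44 cells were pre-treated with compound at 1 μM and spread over an agar plate. The plate was irradiated with white light through a mask for 2 min, incubated overnight at 37 °C and photographed to show where colonies grew.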

Staphylococcus aureus [24] = assay: Disruption of cell membrane in methicillin-resistant Staphylococcus aureus ATCC BAA-44 in presence of light by scanning electron microscopic method; assay type: functional, organism-based
[25] = Induction of singlet oxygen generation at 1210 nm; assay type: functional
Escherichia coli [26] = assay: Bactericidal activity against Escherichia coli ATCC 25922 at 5 uM incubated under dark condition in presence of polymyxin E; assay type: ADME, organism-based
Streptococcus pyogenes [27] = assay: Bactericidal activity against Streptococcus pyogenes ATCC 8133 at 1 uM in presence of light; assay type: functional, organism-based
Pseudomonas aeruginosa [28] = assay: Bactericidal activity against Pseudomonas aeruginosa ATCC BAA-2114 at 5 uM incubated under dark condition; assay type: ADME, organism-based
Acinetobacter baumannii [29] = assay: Bactericidal activity against Acinetobacter baumannii ATCC BAA1797 at 1.25 ug/ml in presence of light; assay type: functional, organism-based
Escherichia coli [30] = assay: Bactericidal activity against Escherichia coli ATCC 25922 at 2 ug/ml in presence of light; assay type: functional, organism-based
Staphylococcus aureus [31] = assay: Disruption of cell membrane in methicillin-resistant Staphylococcus aureus ATCC BAA-44 at 10 uM incubated under dark condition by propidium iodide staining-based assay; assay type: organism-based; procedure, shortened: as §3
Enterococcus faecalis [32] = assay: Bactericidal activity against Enterococcus faecalis ATCC 51299 at 1 uM incubated under dark condition; assay type: ADME, organism-based; procedure, shortened: as §2
Escherichia coli [33] = assay: Bactericidal activity against Escherichia coli ATCC 25922 at 5 uM in presence of light and polymyxin E relative to control; assay type: functional
Staphylococcus aureus [34] = assay: Disruption of cell membrane in methicillin-resistant Staphylococcus aureus ATCC BAA-44 incubated under dark condition by scanning electron microscopic method; assay type: organism-based
Staphylococcus aureus [35] = assay: Bactericidal activity against methicillin-resistant Staphylococcus aureus ATCC BAA-44 irradiated with white light for 2 mins and measured after overnight incubation by drip-streak plate method; assay type: functional, organism-based; procedure, shortened: as §1
Staphylococcus aureus [36] = assay: Bactericidal activity against Staphylococcus aureus ATCC 29213 at 1 uM in presence of light; assay type: functional, organism-based
Streptococcus mutans [37] = assay: Bactericidal activity against Streptococcus mutans Ward's 85W 2357 at 1 uM incubated under dark condition; assay type: ADME, organism-based; procedure, shortened: as §2
Staphylococcus aureus [38] = assay: Bactericidal activity against methicillin-resistant Staphylococcus aureus ATCC BAA-44 at 5 uM irradiated with white light for 2 mins and measured after overnight incubation by drip-streak plate method; assay type: functional, organism-based; procedure, shortened: as §1
[39] = Induction of singlet oxygen generation at 1285 nm at 10 uM; assay type: functional
Staphylococcus aureus [40] = assay: Bactericidal activity against methicillin-resistant Staphylococcus aureus ATCC BAA-44 at 30 nM irradiated with white light for 2 mins and measured after overnight incubation by drip-streak plate method relative to control; assay type: functional; procedure, shortened: as §1
Pseudomonas aeruginosa [41] = assay: Bactericidal activity against Pseudomonas aeruginosa ATCC BAA-2114 at 2 ug/ml incubated under dark condition; assay type: ADME, organism-based
Escherichia coli [42] = assay: Bactericidal activity against Escherichia coli ATCC 25922 at 2 ug/ml incubated under dark condition; assay type: ADME, organism-based
Klebsiella pneumoniae [43] = assay: Bactericidal activity against carbapenem-resistant Klebsiella pneumoniae ATCC BAA-2146 at 2 ug/ml incubated under dark condition; assay type: ADME, organism-based
Acinetobacter baumannii [44] = assay: Bactericidal activity against Acinetobacter baumannii ATCC BAA1797 at 1.25 ug/ml incubated under dark condition; assay type: ADME, organism-based

Molecule: Clc1ccc(/C=C/c2[nH]c3ccccc3c2/C=C/c2ccc(Cl)cc2)cc1
- Activity (Pseudomonas aeruginosa [1]): inactive
- Activity (Acinetobacter baumannii [2]): inactive
- Activity (Pseudomonas aeruginosa [3]): Active
- Activity (Klebsiella pneumoniae [4]): inactive
- Activity (Staphylococcus aureus [5]): Dose-dependent effect
- IC50 [6]: 47 µM
- Activity (Acinetobacter baumannii [7]): 7 deltalog10CFU/ml
- Activity (Staphylococcus aureus [8]): 5 deltalog10CFU/ml
- Activity (Pseudomonas aeruginosa [9]): inactive
- Activity (Streptococcus pyogenes [10]): Non-Toxic
- Activity (Streptococcus mutans [11]): Active
- Activity (Escherichia coli [12]): Non-Toxic
- Activity (Acinetobacter baumannii [13]): Non-Toxic
- Activity (Klebsiella pneumoniae [14]): Toxic
- Activity (Staphylococcus aureus [15]): Non-Toxic
- Activity (Klebsiella pneumoniae [16]): Active
- Activity (Escherichia coli [17]): inactive
- Activity (Klebsiella pneumoniae [18]): inactive
- Activity (Klebsiella pneumoniae [19]): Non-Toxic
- Activity (Staphylococcus aureus [20]): Active
- Activity (Staphylococcus aureus [21]): Active
- Activity (Enterococcus faecalis [22]): Active
- Activity (Staphylococcus aureus [23]): Active
- Activity (Staphylococcus aureus [24]): Active
- Activity [25]: Dose-dependent effect
- Activity (Escherichia coli [26]): Toxic
- Activity (Streptococcus pyogenes [27]): Active
- Activity (Pseudomonas aeruginosa [28]): Non-Toxic
- Activity (Acinetobacter baumannii [29]): inactive
- Activity (Escherichia coli [30]): inactive
- Activity (Staphylococcus aureus [31]): Non-Toxic
- Activity (Enterococcus faecalis [32]): Non-Toxic
- Activity (Escherichia coli [33]): 7 deltalog10CFU/ml
- Activity (Staphylococcus aureus [34]): Non-Toxic
- Activity (Staphylococcus aureus [35]): Dose-dependent effect
- Activity (Staphylococcus aureus [36]): Active
- Activity (Streptococcus mutans [37]): Non-Toxic

Molecule: COc1ccc(/C=C/c2[nH]c3ccccc3c2/C=C/c2ccc(OC)cc2)cc1
- Activity (Staphylococcus aureus [38]): inactive

Molecule: Clc1cccc(/C=C/c2[nH]c3ccccc3c2/C=C/c2cccc(Cl)c2)c1
- Activity (Staphylococcus aureus [38]): inactive

Molecule: Clc1ccccc1/C=C/c1[nH]c2ccccc2c1/C=C/c1ccccc1Cl
- Activity (Staphylococcus aureus [38]): Active

Molecule: O=C1OC2(c3cc(I)c(O)c(I)c3Oc3c2cc(I)c(O)c3I)c2c(Cl)c(Cl)c(Cl)c(Cl)c21
- Activity [39]: Active

Molecule: C(=C\c1[nH]c2ccccc2c1/C=C/c1ccccc1)/c1ccccc1
- fold change (FC) (Staphylococcus aureus [40]): 5

Molecule: COLISTIN
- Activity (Pseudomonas aeruginosa [41]): Non-Toxic
- Activity (Escherichia coli [42]): Non-Toxic
- Activity (Klebsiella pneumoniae [43]): Non-Toxic
- Activity (Acinetobacter baumannii [44]): Non-Toxic

Molecule: CN(C)[C@@H]1C(O)=C(C(N)=O)C(=O)[C@@]2(O)C(O)=C3C(=O)c4c(O)cccc4[C@@](C)(O)[C@H]3C[C@@H]12 [TETRACYCLINE]
- IC50 [6]: 41.6 µM

Molecule: CCn1cc(C(=O)O)c(=O)c2cc(F)c(N3CCNCC3)cc21 [NORFLOXACIN]
- IC50 [6]: 13.8 µM

Molecule: Fc1ccc(/C=C/c2[nH]c3ccccc3c2/C=C/c2ccc(F)cc2)cc1
- Activity (Staphylococcus aureus [38]): inactive
